Measurements as given in ChEMBL document CHEMBL3399923, “Design and synthesis of new bioisosteres of spirooxindoles (MI-63/219) as anti-breast cancer agents” (Bioorg Med Chem, 2015).
pIC50: −log10 of the molar value.

Experiments:
MCF7 = test: Cytotoxicity against human MCF7 cells after 48 hrs by MTT assay; type: functional, cell-based; details: MCF7, 48 h
Procedure, shortened: (§1)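 MTT viability screen for cytotoxicity across the breast cancer and normal kidney epithelial lines; IC50 reported in µM.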

Vero = test: Cytotoxicity against African green monkey Vero cells after 48 hrs by MTT assay; type: cell-based; details: Chlorocebus sabaeus; procedure, shortened: as §1
HEK293 = test: Cytotoxicity against human HEK293 cells after 48 hrs by MTT assay; type: cell-based; details: HEK293, 48 h; procedure, shortened: as §1
MDA-MB-231 = test: Cytotoxicity against human MDA-MB-231 cells after 48 hrs by MTT assay; type: functional, cell-based; details: MDA-MB-231, 48 h; procedure, shortened: as §1

| SMILES | pIC50 (MCF7) | pIC50 (Vero) | pIC50 (HEK293) | pIC50 (MDA-MB-231) |
| --- | --- | --- | --- | --- |
| O=C(c1ccc(OCCN2CCOCC2)cc1)C1[C@H](c2ccccc2)[C@@H](c2ccccc2)NC12C(=O)Nc1ccc([N+](=O)[O-])cc12 (stereo partly specified) | 4.61 | < 4.30 | 4.34 | < 4.30 |
| O=C(c1ccccc1)C1[C@H](c2ccc(O)cc2)[C@@H](c2ccccc2)NC12C(=O)Nc1ccccc12 (stereo partly specified) | 4.44 | < 4.30 | < 4.30 | 4.43 |
| CCN(CC)CCOc1ccc(C(=O)C2[C@H](c3ccccc3)[C@@H](c3ccccc3)NC23C(=O)Nc2ccccc23)cc1 (stereo partly specified) | 4.87 | 4.69 | 4.63 | 4.84 |
| CN(C)CCOc1ccc(C(=O)C2[C@H](c3ccccc3)[C@@H](c3ccccc3)NC23C(=O)Nc2ccc([N+](=O)[O-])cc23)cc1 (stereo partly specified) | 4.76 | 4.54 | 4.62 | 4.75 |
| O=C(c1ccc(OCCN2CCCC2)cc1)C1[C@H](c2ccccc2)[C@@H](c2ccccc2)NC12C(=O)Nc1ccccc12 (stereo partly specified) | 4.64 | 4.71 | 4.60 | 4.77 |
| O=C(c1ccc(OCCN2CCOCC2)cc1)C1[C@H](c2ccccc2)[C@@H](c2ccccc2)NC12C(=O)Nc1ccccc12 (stereo partly specified) | < 4.30 | < 4.30 | < 4.30 | < 4.30 |
| CC/C(=C(\c1ccc(O)cc1)c1ccc(OCCN(C)C)cc1)c1ccccc1 | 4.87 | < 4.30 | < 4.30 |  |
| CN(C)CCCOc1ccc(C(=O)C2[C@H](c3ccccc3)[C@@H](c3ccccc3)NC23C(=O)Nc2ccccc23)cc1 (stereo partly specified) | 5.02 | < 4.30 | < 4.30 | 5.04 |
